Reference: article PMC2921005 (Leukemia, 2010)
Entries after “also recorded” stand apart in the source; their conditions may differ.

Legend:
[1] = test system: ERK1/2; experiment: Inhibition of ERK phosphorylation in TF-ITD cells; format: cell-based; details: Homo sapiens, read-out: IC50 for inhibition of phosphorylated ERK, TF-ITD cells in RPMI with 10% FBS (media)
[2] = test system: AML; details: cited from earlier work
[3] = target: T1, FLT3-ITD (Homo sapiens, UniProt P36888); experiment: Plasma inhibitory activity; format: cell-based
T1 sequence (P36888 27-993): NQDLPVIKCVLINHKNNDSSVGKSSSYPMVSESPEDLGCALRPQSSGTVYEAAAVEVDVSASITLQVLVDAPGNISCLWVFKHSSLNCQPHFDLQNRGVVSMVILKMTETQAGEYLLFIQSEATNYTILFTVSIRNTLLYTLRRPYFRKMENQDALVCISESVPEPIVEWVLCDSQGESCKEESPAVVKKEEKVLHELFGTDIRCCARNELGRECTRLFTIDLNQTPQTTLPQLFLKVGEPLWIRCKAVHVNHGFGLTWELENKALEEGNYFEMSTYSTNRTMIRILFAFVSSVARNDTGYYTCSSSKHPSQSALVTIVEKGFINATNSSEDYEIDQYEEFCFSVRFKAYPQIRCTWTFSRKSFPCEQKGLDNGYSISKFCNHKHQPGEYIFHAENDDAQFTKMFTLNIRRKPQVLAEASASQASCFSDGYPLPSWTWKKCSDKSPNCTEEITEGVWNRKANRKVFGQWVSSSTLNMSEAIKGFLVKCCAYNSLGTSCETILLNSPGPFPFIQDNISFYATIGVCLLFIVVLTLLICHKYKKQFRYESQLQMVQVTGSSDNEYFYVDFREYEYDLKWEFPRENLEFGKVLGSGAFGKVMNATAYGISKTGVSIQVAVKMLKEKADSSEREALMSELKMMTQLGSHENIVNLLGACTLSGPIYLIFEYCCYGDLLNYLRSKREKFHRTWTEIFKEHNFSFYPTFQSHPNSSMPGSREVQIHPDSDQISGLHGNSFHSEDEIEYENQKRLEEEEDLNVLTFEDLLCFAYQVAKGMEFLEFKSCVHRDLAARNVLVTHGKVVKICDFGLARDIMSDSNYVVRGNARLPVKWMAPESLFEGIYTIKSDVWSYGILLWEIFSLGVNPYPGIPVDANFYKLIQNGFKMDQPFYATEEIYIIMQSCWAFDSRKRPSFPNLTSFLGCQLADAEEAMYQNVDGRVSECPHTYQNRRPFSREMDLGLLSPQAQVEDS

[4] = Plasma pharmacokinetics of sorafenib and sorafenib N-oxide; details: for concentration at 8 day: Day 8 Cmin; for concentration at 15 day: Day 15 Cmin; for Tmax: first dose, median (range, n)
[5] = Phase I dose escalation trial: toxicities, DLT and MTD; format: in vivo, human
Outline: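 Oral twice-daily tablets of test compound were given for 14 or 21 days of each 28-day cycle. Dose levels were 400 mg ×14 d, 400 mg ×21 d, 600 mg ×14 d and 600 mg ×21 d. Every patient was assessed for DLT, with no intrapatient escalation and up to 6 cycles.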

[6] = human, in vivo, 400 mg, dose levels 1 and 2, 400 mg, mean ± SD
[7] = human, in vivo, po, 600 mg, dose level 3, 600 mg PO BID × 14 of 28 days, n=1
[8] = inter-individual variability, up to

CNC(=O)c1cc(Oc2ccc(NC(=O)Nc3ccc(Cl)c(C(F)(F)F)c3)cc2)ccn1 [sorafenib]
IC50 [1]: 0.91 nM
Patients with >50% reduction in peripheral blood blasts ([2]; single agent given continuously ref 31): 11 out of 20
Patients with FLT3-ITD AML with measured responses ([2]; single agent given continuously, including one morphologic marrow CR ref 31): 9 of 11
Time to complete silencing of FLT3 activity after first dose (PIA) ([3]; dose level 2 and 3, Day 1): ≤ 2 h
Inhibition of FLT3-ITD phosphorylation in PIA, trough samples on therapy ([3]; each of the patients studied (n=9), ex vivo): complete inhibition; also recorded: complete FLT3 silencing
Samples with FLT3 inhibitory activity in PIA at day 29 ([3]; seven days after the last dose): 4/5
Patients with detectable plasma concentration after 14 day break in treatment ([4]; 1/3 patients): 33%
concentration at 3 day ([4]; human, in vivo, 400 mg, Day 3 Cmin, dose levels 1 and 2, 400 mg, mean ± SD): 3980 ± 3140 ng/mL
concentration at 8 day [4, 6]: 4030 ± 3680 ng/mL
concentration at 15 day [4, 6]: 4600 ± 5250 ng/mL
concentration at 29 day ([4]; human, in vivo, po, 400 mg, Day 29 C, dose level 1, 400 mg PO BID × 14 of 28 days, after 14 day break): 190 ng/mL
Tmax ([4]; human, in vivo, po, 400 mg, dose level 1, 400 mg PO BID × 14 of 28 days): 2.3 h
Tmax ([4]; human, in vivo, po, 400 mg, dose level 2, 400 mg PO BID × 21 of 28 days): 4 h
concentration at 2 day ([4]; human, in vivo, po, 600 mg, Day 2 Cmin, dose level 3, 600 mg PO BID × 14 of 28 days, n=1): 2490 ng/mL
concentration at 8 day [4, 7]: 7790 ng/mL
concentration at 15 day [4, 7]: 3650 ng/mL
Tmax ([4]; human, in vivo, po, 600 mg, dose level 3, 600 mg PO BID × 14 of 28 days): 8 h
Coefficient of variation of AUC(0–8h) [4, 8]: up to 95%
Coefficient of variation of Cmax [4, 8]: ≤ 116%
Patients with detectable plasma concentration after 7 day break in treatment ([4]; of 5 patients): 80%
Alkaline phosphatase, Grade 3 ([5]; 400 mg bid × 14d (cycles=6)): 0 (0) n (%)
Any toxicity, Grade 4 ([5]; 400 mg bid × 14d (cycles=6)): 0 (0) n (%)
Bilirubin, Grade 4 ([5]; 400 mg bid × 14d (cycles=6)): 0 (0) n (%)
Edema (limb), Grade 3 ([5]; 400 mg bid × 14d (cycles=6)): 0 (0) n (%)
Fatigue, Grade 3 ([5]; 400 mg bid × 14d (cycles=6)): 1 (17) n (%)
Febrile neutropenia, Grade 3 ([5]; 400 mg bid × 14d (cycles=6)): 2 (33) n (%)
Fever (without neutropenia), Grade 3 ([5]; 400 mg bid × 14d (cycles=6)): 0 (0) n (%)
Hand-foot skin reaction, Grade 3 ([5]; 400 mg bid × 14d (cycles=6)): 0 (0) n (%)
Hypokalemia, Grade 3 ([5]; 400 mg bid × 14d (cycles=6)): 1 (17) n (%)
Hypophosphatemia, Grade 3 ([5]; 400 mg bid × 14d (cycles=6)): 0 (0) n (%)
Hypophosphatemia, Grade 4 ([5]; 400 mg bid × 14d (cycles=6)): 0 (0) n (%)
Muscle weakness, Grade 3 ([5]; 400 mg bid × 14d (cycles=6)): 0 (0) n (%)
Pain, Abdomen NOS, Grade 3 ([5]; 400 mg bid × 14d (cycles=6)): 0 (0) n (%)
Pain, Back, Grade 3 ([5]; 400 mg bid × 14d (cycles=6)): 0 (0) n (%)
Pain, Joint, Grade 3 ([5]; 400 mg bid × 14d (cycles=6)): 0 (0) n (%)
Any toxicity, Grade 3 ([5]; 400 mg bid × 14d (cycles=6), n = number of events): 3 (50) n (%)
Alkaline phosphatase, Grade 3 ([5]; 400 mg bid × 21d (cycles=21)): 2 (10) n (%)
Any toxicity, Grade 4 ([5]; 400 mg bid × 21d (cycles=21)): 3 (14) n (%)
Bilirubin, Grade 4 ([5]; 400 mg bid × 21d (cycles=21)): 1 (5) n (%)
Edema (limb), Grade 3 ([5]; 400 mg bid × 21d (cycles=21)): 2 (10) n (%)
Fatigue, Grade 3 ([5]; 400 mg bid × 21d (cycles=21)): 4 (19) n (%)
Febrile neutropenia, Grade 3 ([5]; 400 mg bid × 21d (cycles=21)): 3 (14) n (%)
Fever (without neutropenia), Grade 3 ([5]; 400 mg bid × 21d (cycles=21)): 1 (5) n (%)
Hand-foot skin reaction, Grade 3 ([5]; 400 mg bid × 21d (cycles=21)): 1 (5) n (%)
Hypokalemia, Grade 3 ([5]; 400 mg bid × 21d (cycles=21)): 2 (10) n (%)
Hypophosphatemia, Grade 3 ([5]; 400 mg bid × 21d (cycles=21)): 1 (5) n (%)
Hypophosphatemia, Grade 4 ([5]; 400 mg bid × 21d (cycles=21)): 1 (5) n (%)
Muscle weakness, Grade 3 ([5]; 400 mg bid × 21d (cycles=21)): 2 (10) n (%)
Pain, Abdomen NOS, Grade 3 ([5]; 400 mg bid × 21d (cycles=21)): 1 (5) n (%)
